Results as given in article PMC9075125 (RSC Advances, 2019).

What was measured:
Experiment in all cases: Cell proliferation assay
Assay type in all cases: cell-based
[1] = test system: human breast cancer cell line MCF-7; conditions: MCF7, 48 h, read-out: IC50, antiproliferation, Human breast cancer (MCF-7)
Summary of the method: (§1)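 Log-phase adherent cells were seeded at 5 × 10^4 cells per mL and allowed 24 h before test compound was added at a range of concentrations for 48 h. MTT (5 mg mL−1 stock) was added for a further 4 h. Medium was removed, formazan dissolved in DMSO, and the plate read on a microplate reader. IC50 was calculated from dose–response curves of three independent assays.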

[2] = test system: non-small cell lung cancer cell line NCI-H460; conditions: Homo sapiens, NCI-H460, 48 h, read-out: IC50, antiproliferation, Non-small cell lung cancer (H460)
Summary of the method: as §1

[3] = test system: human colon cancer cell line HT-29; conditions: HT-29, 48 h, read-out: IC50, antiproliferation, Human colon cancer (HT-29)
Summary of the method: as §1

`CC[C@@]1(O)C(=O)OCc2c1cc1n(c2=O)Cc2cc3ccccc3nc2-1` [CPT, camptothecin] gave an IC50 [1] of 0.37 ± 0.05 µM, an IC50 [2] of 0.04 ± 0.002 µM and an IC50 [3] of 0.04 ± 0.02 µM.
